pIC50: −log10 of the molar value.
How the values were obtained:
[1] = Selectivity index, ratio of TC50 for african green monkey Vero cells to IC50 for Coxsackievirus B1 infected in african green monkey Vero cells; type: toxicity, cell-based; details: read-out: Selectivity Index
Method in brief: (§1)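 SI is calculated as TC50 (50% inhibition of Vero cell growth) divided by IC50 (50% inhibition of the respective CVB subtype's growth, from the CPE assay in Vero cells, ribavirin as positive control).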

[2] = Selectivity index, ratio of TC50 for african green monkey Vero cells to IC50 for Coxsackievirus B6 infected in african green monkey Vero cells; type: toxicity, cell-based; details: read-out: Selectivity Index; method in brief: as §1
[3] = Selectivity index, ratio of TC50 for african green monkey Vero cells to IC50 for Coxsackievirus B5 infected in african green monkey Vero cells; type: toxicity, cell-based; details: read-out: Selectivity Index; method in brief: as §1
Coxsackievirus [4] = test: Antiviral activity against Coxsackievirus B6 infected in african green monkey Vero cells assessed as reduction in viral-induced cytopathic effect; type: functional, organism-based
Method in brief: (§2)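 Vero (African green monkey kidney) cells were infected with the CVB subtype and scored by viral cytopathogenic effect (CPE) reduction, with ribavirin as the positive control. IC50 is the concentration that inhibits CVB growth by 50%.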

[5] = Selectivity index, ratio of TC50 for african green monkey Vero cells to IC50 for Coxsackievirus B2 infected in african green monkey Vero cells; type: toxicity, cell-based; details: read-out: Selectivity Index; method in brief: as §1
Coxsackievirus [6] = test: Antiviral activity against Coxsackievirus B2 infected in african green monkey Vero cells assessed as reduction in viral-induced cytopathic effect; type: functional, organism-based; method in brief: as §2
Coxsackievirus [7] = test: Antiviral activity against Coxsackievirus B3 infected in african green monkey Vero cells assessed as reduction in viral-induced cytopathic effect; type: functional, organism-based; method in brief: as §2
[8] = Selectivity index, ratio of TC50 for african green monkey Vero cells to IC50 for Coxsackievirus B3 infected in african green monkey Vero cells; type: toxicity, cell-based; details: read-out: Selectivity Index; method in brief: as §1
Coxsackievirus [9] = test: Antiviral activity against Coxsackievirus B1 infected in african green monkey Vero cells assessed as reduction in viral-induced cytopathic effect; type: functional, organism-based; method in brief: as §2
Coxsackievirus [10] = test: Antiviral activity against Coxsackievirus B5 infected in african green monkey Vero cells assessed as reduction in viral-induced cytopathic effect; type: functional, organism-based; method in brief: as §2
[11] = Cytotoxicity against african green monkey Vero cells assessed as inhibition of cell growth after 24 hrs by CPE assay; type: cell-based; details: chlorocebus sabaeus, read-out: TC50

Row | pIC50 (Coxsackievirus [4]) | pIC50 (Coxsackievirus [6]) | pIC50 (Coxsackievirus [7]) | pIC50 (Coxsackievirus [9]) | pIC50 (Coxsackievirus [10]) | Structure (SMILES) | selectivity ratio [1] | selectivity ratio [2] | selectivity ratio [3] | selectivity ratio [5] | selectivity ratio [8] | CC50 at 24 h [11] [nM]
1 | 5.55 | 4.90 | 5.51 | 5.59 | 4.98 | COC(=O)C/C=C\[C@@H]1[C@H]2CCCN3CCC[C@@H](CN1S(=O)(=O)c1cccc(C#N)c1)[C@@H]23 | 188 | 174 | 46.7 | 38.9 | 177 | 543000
2 | 6.21 | 5.84 | 5.64 | 5.84 | 5.44 | O=[N+]([O-])c1ccccc1S(=O)(=O)N1C[C@@H]2CCCN3CCC[C@@H]([C@H]23)[C@H]1/C=C\CCO | 116 | 276 | 46.8 | 117 | 153 | 354000
